Data taken from ChEMBL document CHEMBL1125712 (J Med Chem, 1991).
Activity calls are given as the source filed them. The rule behind the calls is not given here.

How the values were obtained:
[1] = test system: aldose reductase (Rattus norvegicus); experiment: In vivo inhibition of sorbitol accumulation in the rat following 10 mg/kg p.o. administration.; conditions: at 10 mg/kg
[2] = biological target: Aldo-keto reductase family 1 member B1 (Homo sapiens, UniProt P15121); experiment: Inhibition of aldose reductase (aldo-keto reductase, AKR1B1) isolated from human placenta.
[3] = species on record: Rattus norvegicus; conditions: at 25 mg/kg
[4] = species on record: Rattus norvegicus; experiment: animal or person; assay type: functional
[5] = test system: Rattus norvegicus; experiment: Compound was evaluated for the ED50(acute) in male Sprague-Dawley rats(n=4) treated with streptozotocin (85 mg/kg intravenously).; assay type: functional; conditions: oral
Summary of the method: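 Streptozotocin-diabetic rats (85 mg/kg iv) dosed by oral gavage, aqueous suspension or solution, at 4, 7 and 24 h. Killed at 27 h. […] ED50 from log linear regression.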

[6] = test system: aldose reductase (Rattus norvegicus); experiment: In vivo inhibition of sorbitol accumulation in the rat following 10 mg/kg p.o. administration; Not significant.; conditions: at 10 mg/kg
[7] = test system: Rattus norvegicus; experiment: Compound was evaluated for the ED50(chronic) in male Sprague-Dawley rats(n=5) treated with streptozotocin (85 mg/kg intravenously).; conditions: oral
[8] = Partition coefficient (logP); assay type: physicochemical; conditions: octanol/water
[9] = Compound was evaluated for the apparent pKa (dioxane/water) the ratio 2:1; assay type: physicochemical; conditions: dioxane/water 2:1
[10] = Compound was evaluated for the apparent pKa (dioxane/water) in the ratio 1:1; assay type: physicochemical; conditions: dioxane/water 1:1

Row | Structure (SMILES) | IC50 [2] | also measured
1 | O=C(O)Cc1nn(Cc2nc3ccc(C(F)(F)F)cc3s2)c(=O)c2ccccc12 | 70 nM | inhibition [1]: 65%
2 | Cc1ccc2nc(Cn3nc(CC(=O)O)c4ccccc4c3=O)sc2c1 | 320 nM | inhibition [3]: inactive
3 | O=C(O)Cc1nn(Cc2nc3cc(C(F)(F)F)cc(Cl)c3s2)c(=O)c2ccccc12 | 94 nM | inhibition [1]: 26%
4 | O=C(O)Cc1nn(Cc2nc3c(Cl)cc(Cl)cc3s2)c(=O)c2ccccc12 | 170 nM | 
5 | O=C(O)Cc1nn(Cc2nc3c(Cl)c(Cl)ccc3s2)c(=O)c2ccccc12 | 100 nM | 
6 | O=C(O)Cc1nn(Cc2cccc(-c3nc4ccccc4s3)c2)c(=O)c2ccccc12 | 5700 nM | 
7 | O=C(O)Cc1nn(Cc2nc3ccccc3s2)c(=O)c2ccc([N+](=O)[O-])cc12 | 46 nM | inhibition [6]: inactive
8 | O=C(O)Cc1nn(Cc2nc3ccc(O)cc3s2)c(=O)c2ccccc12 | 1000 nM | 
9 | CN1C(C(=O)Nc2nc3ccccc3s2)=C(O)c2ccccc2S1(=O)=O | 5500 nM | 
10 | O=C(O)Cc1nn(Cc2nc3cc(C(F)(F)F)c(O)cc3s2)c(=O)c2ccccc12 | 120 nM | inhibition [3]: inactive
11 | O=C(O)Cc1nn(Cc2nc3cc(C(F)(F)F)cc(C(F)(F)F)c3s2)c(=O)c2ccccc12 | 1400 nM | inhibition [6]: inactive
12 | CC(c1nc2ccccc2s1)n1nc(CC(=O)O)c2ccccc2c1=O (configuration not stated) | 43 nM | inhibition in vivo at 25 mg/kg ([4]; dose 25 mg/kg, route oral): 50%
13 | COc1cc2sc(Cn3nc(CC(=O)O)c4ccccc4c3=O)nc2cc1C(F)(F)F | 4300 nM | 
14 | C[S+]([O-])c1ccc2sc(Cn3nc(CC(=O)O)c4ccccc4c3=O)nc2c1 (configuration not stated) | 4300 nM | 
15 | O=C(O)Cc1nn(Cc2nc3ccccc3s2)c(=O)c2cc(Br)ccc12 | 690 nM | inhibition [1]: 42%
16 | CC(C)c1ccc2c(=O)n(Cc3nc4ccccc4s3)nc(CC(=O)O)c2c1 | 110 nM | 
17 | COc1cc(C(F)(F)F)c2sc(Cn3nc(CC(=O)O)c4ccccc4c3=O)nc2c1 | 660 nM | 
18 | O=C(O)Cc1nn(Cc2nc3c(O)cccc3s2)c(=O)c2ccccc12 | 100 nM | inhibition [3]: inactive
19 | O=C(O)Cc1nn(CCc2nc3cc(C(F)(F)F)ccc3s2)c(=O)c2ccccc12 | 460 nM | 
20 | O=C(O)Cc1nn(Cc2nc3ccc(Cl)cc3s2)c(=O)c2ccccc12 | 76 nM | inhibition in vivo at 25 mg/kg ([4]; dose 25 mg/kg, route oral): 61%
21 | O=C(O)Cc1nn(-c2nc3ccccc3s2)c(=O)c2ccccc12 | > 1000 nM | 
22 | O=C(O)Cc1nn(Cc2nc3c(ccc4ccccc43)s2)c(=O)c2ccccc12 | 510 nM | inhibition [3]: inactive
23 | Cc1cccc2c(CC(=O)O)nn(Cc3nc4c(ccc5ccccc54)s3)c(=O)c12 | 42 nM | inhibition [6]: inactive

Row | Structure (SMILES) | IC50 [2] | also measured
24 | O=C(O)Cc1nn(Cc2nc3cc(F)c(F)cc3s2)c(=O)c2ccccc12 | 68 nM | inhibition in vivo at 25 mg/kg ([4]; dose 25 mg/kg, route oral): 75%
25 | O=C(O)Cc1nn(Cc2nc3ccc(Br)cc3s2)c(=O)c2cc(Cl)c(Cl)cc12 | 1800 nM | 
26 | O=C(O)Cc1nn(Cc2nc3cc(Cl)cc(C(F)(F)F)c3s2)c(=O)c2ccccc12 | 620 nM | 
27 | O=C(O)Cc1nn(Cc2nc3cc(F)cc(C(F)(F)F)c3s2)c(=O)c2ccccc12 | 100 nM | inhibition [6]: inactive
28 | O=C(O)Cc1nn(Cc2nc3c(ccc4ccccc43)s2)c(=O)c2ccc(Cl)cc12 [listing 1 of 2 here] | 350 nM | 
29 | CC(C)c1ccc2nc(Cn3nc(CC(=O)O)c4ccccc4c3=O)sc2c1 | 3200 nM | 
30 | COc1cc(OC)c2sc(Cn3nc(CC(=O)O)c4ccccc4c3=O)nc2c1 | 700 nM | 
31 | CS(=O)(=O)c1ccc2sc(Cn3nc(CC(=O)O)c4ccccc4c3=O)nc2c1 | 1700 nM | inhibition [6]: inactive
32 | COc1cc2nc(Cn3nc(CC(=O)O)c4ccccc4c3=O)sc2cc1F | 2300 nM | inhibition [3]: inactive
33 | O=C1NC(=O)C2(CN(Cc3ccc(F)cc3)c3ccc(F)cc32)N1 (configuration not stated) | 140 nM | 
34 | CSc1ccc2sc(Cn3nc(CC(=O)O)c4ccccc4c3=O)nc2c1 | 60 nM | 
35 | O=C(O)Cc1nn(CSc2nc3ccccc3s2)c(=O)c2ccccc12 | 81 nM | 
36 | O=C(O)Cc1nn(Cc2ccc(-c3nc4ccccc4s3)cc2)c(=O)c2ccccc12 | > 1000 nM | 
37 | O=C(O)Cc1nn(Cc2nc3cc(Cl)c(Cl)cc3s2)c(=O)c2ccccc12 | 420 nM | inhibition in vivo at 25 mg/kg ([4]; dose 25 mg/kg, route oral): 34%
38 | COc1cccc2sc(Cn3nc(CC(=O)O)c4ccccc4c3=O)nc12 | 100 nM | inhibition [3]: inactive
39 | Cc1cccc2c(CC(=O)O)nn(Cc3nc4ccccc4s3)c(=O)c12 | 420 nM | inhibition [6]: inactive
40 | COc1ccc2nc(Cn3nc(CC(=O)O)c4ccccc4c3=O)sc2c1 | 4200 nM | 
41 | O=C(O)c1nnc(O)c2ccccc12 |  | logP [8]: 2.42; pKa [9]: 6.35; pKa [10]: 5.49
42 | O=C(O)Cc1nn(Cc2nc3c(ccc4ccccc43)s2)c(=O)c2ccc(Cl)cc12 [listing 2 of 2 here] | 300 nM | 
43 | Cc1ccc2nc(Cn3nc(CC(=O)O)c4ccccc4c3=O)sc2c1F | 320 nM | 
44 | COc1ccc2sc(Cn3nc(CC(=O)O)c4ccccc4c3=O)nc2c1 | 230 nM | inhibition [3]: inactive
45 | O=C(O)Cc1nn(Cc2nc3cc(Cl)c(F)cc3s2)c(=O)c2ccccc12 | 110 nM | 
46 | O=C(O)Cc1nn(Cc2nc3cc(O)cc(O)c3s2)c(=O)c2ccccc12 | 87 nM | 

More lines, main results first:

Row | IC50 [2] | Structure (SMILES) | also measured
47 | 20 nM | O=C(O)Cc1nn(Cc2nc3c(Cl)ccc(Cl)c3s2)c(=O)c2ccccc12 | inhibition in vivo at 25 mg/kg ([4]; dose 25 mg/kg, route oral): 65%
48 | 19 nM | O=C(O)Cc1nn(Cc2nc3ccccc3s2)c(=O)c2ccccc12 | inhibition in vivo at 25 mg/kg ([4]; dose 25 mg/kg, route oral): 67%; ED50 [5]: 18.5 mg/kg
49 | 5 nM | O=C(O)Cc1nn(Cc2nc3c(F)ccc(F)c3s2)c(=O)c2ccccc12 | inhibition [1]: 73%
50 | 28 nM | COc1ccc2c(=O)n(Cc3nc4ccccc4s3)nc(CC(=O)O)c2c1 | 
51 | 5 nM | O=C(O)Cc1nn(Cc2nc3cc(Cl)cc(F)c3s2)c(=O)c2ccccc12 | inhibition [1]: 63%
52 | 26 nM | Cc1ccc2sc(Cn3nc(CC(=O)O)c4ccccc4c3=O)nc2c1 | inhibition [3]: inactive
53 | 37 nM | O=C1NC(=O)C2(CN(Cc3nc4ccccc4s3)c3ccc(Cl)cc32)N1 (configuration not stated) | 
54 | 10 nM | O=C(O)Cc1nn(Cc2nc3ccccc3s2)c(=O)c2cc(Cl)c(Cl)cc12 | 
55 | 30 nM | O=C(O)Cc1nn(Cc2nc3ccccc3s2)c(=O)c2c(F)cccc12 | 
56 | 18 nM | O=C(O)Cc1nn(Cc2nc3ccccc3s2)c(=O)c2ccc(C(F)(F)F)cc12 | inhibition [6]: inactive
57 | 3.5 nM | O=C(O)Cc1nn(Cc2nc3c(Cl)cccc3s2)c(=O)c2ccccc12 | inhibition [1]: 63%
58 | 21 nM | O=C(O)Cc1nn(Cc2ccc(Br)cc2F)c(=O)c2ccccc12 [PONALRESTAT] | 
59 | 7.1 nM | O=C(O)Cc1nn(Cc2nc3cc(Cl)ccc3s2)c(=O)c2ccccc12 | inhibition [1]: 73%
60 | 26 nM | CC(c1nc2cc(Cl)ccc2s1)n1nc(CC(=O)O)c2ccccc2c1=O (configuration not stated) | inhibition [1]: 53%
61 | 12 nM | O=C(O)Cc1nn(Cc2nc3ccccc3s2)c(=O)c2cc(C(F)(F)F)ccc12 | inhibition [6]: inactive
62 | 4 nM | O=C(O)Cc1nn(Cc2nc3cc(Cl)cc(Cl)c3s2)c(=O)c2ccccc12 | ED50 [5]: 3.5 mg/kg; ED50 [7]: 2.8 mg/kg; inhibition [1]: 73%
63 | 34 nM | O=C(O)Cc1nn(Cc2nc3ccccc3s2)c(=O)c2ccc(Cl)cc12 | 
64 | 33 nM | O=C(O)Cc1nn(Cc2nc3ccccc3s2)c(=O)c2cc([N+](=O)[O-])ccc12 | 

Row | IC50 [2] | Structure (SMILES) | also measured
65 | 15 nM | O=C(O)Cc1nn(Cc2nc3ccccc3s2)c(=O)c2cc(Cl)ccc12 | 
66 | 10 nM | O=C(O)Cc1nn(Cc2nc3cccnc3s2)c(=O)c2ccccc12 | inhibition in vivo at 25 mg/kg ([4]; dose 25 mg/kg, route oral): 83%
67 | 37 nM | CC(c1nc2cc(C(F)(F)F)ccc2s1)n1nc(CC(=O)O)c2ccccc2c1=O (configuration not stated) | 
68 | 17 nM | O=C(O)Cc1nn(Cc2nc3cc(C(F)(F)F)cc(F)c3s2)c(=O)c2ccccc12 | 
69 | 12 nM | O=C(O)Cc1nn(Cc2nc3ccccc3s2)c(=O)c2ccc(Br)cc12 | 
70 | 10 nM | O=C(O)Cc1nn(Cc2nc3c(F)c(F)ccc3s2)c(=O)c2ccccc12 | inhibition [1]: 82%
71 | 26 nM | COc1ccc2c(CC(=O)O)nn(Cc3nc4ccccc4s3)c(=O)c2c1 | inhibition [6]: inactive
72 | 26 nM | O=C(O)Cc1nn(Cc2nc3ccc(Br)cc3s2)c(=O)c2ccccc12 | 
73 | 2 nM | O=C(O)Cc1nn(Cc2nc3c(F)cccc3s2)c(=O)c2ccccc12 | inhibition [6]: inactive
74 | 41 nM | O=C(O)Cc1nn(Cc2nc3cc(O)ccc3s2)c(=O)c2ccccc12 | 
75 | 1 nM | O=C(O)Cc1nn(Cc2nc3cccc(Cl)c3s2)c(=O)c2ccccc12 | inhibition [1]: 52%
76 | 10 nM | O=C(O)Cc1nn(Cc2nc3cccc(C(F)(F)F)c3s2)c(=O)c2ccccc12 | inhibition [1]: 80%
77 | 5.9 nM | Cc1cc(C)c2sc(Cn3nc(CC(=O)O)c4ccccc4c3=O)nc2c1 | inhibition in vivo at 25 mg/kg ([4]; po): 39%
78 | 25 nM | O=C(O)Cc1nn(Cc2nc3c(C(F)(F)F)cccc3s2)c(=O)c2ccccc12 | inhibition [1]: 61%
79 | 6.2 nM | O=C(O)Cc1nn(Cc2nc3cc(F)cc(Cl)c3s2)c(=O)c2ccccc12 | inhibition [1]: 58%
80 | 27 nM | Cc1ccc2c(=O)n(Cc3nc4ccccc4s3)nc(CC(=O)O)c2c1 | 
81 | 15 nM | O=C(O)Cc1nn(Cc2nc3cccc(Br)c3s2)c(=O)c2ccccc12 | inhibition [1]: 71%
